Experimental data reported in ChEMBL document CHEMBL1152395, “Scuteflorins A and B, dihydropyranocoumarins from Scutellaria lateriflora” (J Nat Prod, 2009).
The source made the active and inactive calls. No cut-off for these calls is given here.

Columns and labels:
SW1353 [1] = experiment: Antiinflammatory activity in PMA-stimulated human SW1353 cells assessed as inhibition of NF-kappaB activation; assay type: functional, cell-based
Procedure, shortened: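 SW1353 cells were stimulated with PMA, and inhibition of NF-κB-mediated transcription was scored as IC50. Parthenolide was the positive control. Specificity was checked against a Sp-1-dependent luciferase control plasmid.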

SK-MEL = experiment: Cytotoxicity against human SK-MEL cells upto 50 uM by neutral red assay; assay type: functional, cell-based
Procedure, shortened: (§1)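 Neutral red uptake assay. Purified compounds were tested up to 50 μM and the methanol extract up to 50 μg/mL. The panel was normal Vero monkey kidney fibroblasts and LLC-PK11 pig kidney epithelial cells, plus solid tumour lines HepG2, SK-MEL, KB, BT-549 and SK-OV-3.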

KB = experiment: Cytotoxicity against human KB cells upto 50 uM by neutral red assay; assay type: functional, cell-based; procedure, shortened: as §1
BT-549 = experiment: Cytotoxicity against human BT549 cells upto 50 uM by neutral red assay; assay type: functional, cell-based; procedure, shortened: as §1
SK-OV-3 = experiment: Cytotoxicity against human SKOV3 cells upto 50 uM by neutral red assay; assay type: functional, cell-based; procedure, shortened: as §1
Vero = experiment: Cytotoxicity against african green monkey Vero cells upto 50 uM by neutral red assay; assay type: cell-based; conditions: chlorocebus sabaeus; procedure, shortened: as §1
[2] = target: Transcription factor Sp1 (Homo sapiens) (UniProt P08047); experiment: Inhibition of SP1-dependent luciferase expression
Sequence of Transcription factor Sp1 (Homo sapiens) (P08047 whole entry): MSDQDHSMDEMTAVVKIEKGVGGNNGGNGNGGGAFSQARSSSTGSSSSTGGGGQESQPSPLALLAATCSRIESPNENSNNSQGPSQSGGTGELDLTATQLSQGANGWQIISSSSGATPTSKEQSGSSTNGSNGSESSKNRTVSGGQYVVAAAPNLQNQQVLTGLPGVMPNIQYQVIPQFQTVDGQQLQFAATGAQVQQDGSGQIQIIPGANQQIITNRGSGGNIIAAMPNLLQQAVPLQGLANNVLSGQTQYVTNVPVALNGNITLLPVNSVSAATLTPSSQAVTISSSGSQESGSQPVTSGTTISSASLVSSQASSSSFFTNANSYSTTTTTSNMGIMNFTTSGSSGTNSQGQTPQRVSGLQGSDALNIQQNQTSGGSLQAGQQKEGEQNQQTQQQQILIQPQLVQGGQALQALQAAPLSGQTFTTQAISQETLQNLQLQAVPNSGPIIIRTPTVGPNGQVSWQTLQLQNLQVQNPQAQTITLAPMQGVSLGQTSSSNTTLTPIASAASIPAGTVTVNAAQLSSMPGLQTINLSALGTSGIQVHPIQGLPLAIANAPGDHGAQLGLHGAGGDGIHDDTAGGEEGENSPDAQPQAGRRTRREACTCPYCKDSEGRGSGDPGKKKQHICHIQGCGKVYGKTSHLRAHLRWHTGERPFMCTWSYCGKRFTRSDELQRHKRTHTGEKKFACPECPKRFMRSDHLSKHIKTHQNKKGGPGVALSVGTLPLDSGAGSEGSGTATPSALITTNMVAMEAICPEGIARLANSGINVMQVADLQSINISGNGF
Procedure, shortened: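 Counter-screen in SW1353 cells for inhibition of luciferase expression from a control plasmid driven by Sp-1. It runs alongside the PMA-induced NF-κB transcription assay to exclude nonspecific or cytotoxic effects.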

[3] = Cytotoxicity against pig LLC-PK11 cells upto 50 uM by neutral red assay; assay type: cell-based, Sus scrofa; procedure, shortened: as §1
SW1353 [4] = experiment: Cytotoxicity against human SW1353 cells by neutral red assay; assay type: cell-based
HepG2 = experiment: Cytotoxicity against human HepG2 cells upto 50 uM by neutral red assay; assay type: functional, cell-based; procedure, shortened: as §1
HL-60 [5] = experiment: Antioxidant activity in human HL60 cells assessed as inhibition of relative oxygen species generation by DCFH-DA method; assay type: functional, cell-based
Procedure, shortened: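 Intracellular reactive oxygen species generation was measured in myelomonocytic HL-60 cells by the DCFH-DA method. IC50 values were derived, and vitamin C served as positive control. Cytotoxicity in HL-60 cells was checked up to 62.5 μM within this assay.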

HL-60 [6] = experiment: Cytotoxicity against human HL60 cells by neutral red assay; assay type: cell-based

Row | Structure (SMILES) | IC50 (SW1353 [1]) [µM] | Activity (SK-MEL) | Activity (KB) | Activity (BT-549) | Activity (SK-OV-3) | Activity (Vero) | Activity [2] | Activity [3] | Activity (SW1353 [4]) | Activity (HepG2) | IC50 (HL-60 [5]; Homo sapiens, HL-60, read-out: IC50) [µM] | IC50 (HL-60 [5]; hl-60) | Activity (HL-60 [6])
1 | C=C1C(=O)O[C@@H]2C3O[C@]3(C)CC/C=C(\C)CC[C@@H]12 (some centres not stated) | 4.1 | – | – | – | – | – | – | – | – | – | – | – | –
2 | COc1ccccc1-c1cc(=O)c2c(O)cc(O)c(OC)c2o1 | – | inactive | inactive | inactive | inactive | Non-toxic | inactive | Non-toxic | Non-toxic | inactive | – | – | –
3 | O=C1O[C@H]([C@@H](O)CO)C(O)=C1O [ASCORBIC ACID] | – | – | – | – | – | – | – | – | – | – | 0.01 | – | –
4 | CC[C@H](CC[C@@H](C)[C@H]1CC[C@H]2[C@@H]3CC=C4C[C@@H](O)CC[C@]4(C)[C@H]3CC[C@]12C)C(C)C [BETA-SITOSTEROL] | – | inactive | inactive | inactive | inactive | Non-toxic | inactive | Non-toxic | Non-toxic | inactive | – | – | –
5 | O=c1cc(-c2ccccc2)oc2cc(O)cc(O)c12 [CHRYSIN] | 33 | inactive | inactive | inactive | inactive | Non-toxic | inactive | Non-toxic | Non-toxic | inactive | – | Not Active | –
6 | CC(C)=CC(=O)O[C@H]1Cc2cc3ccc(=O)oc3cc2OC1(C)C [DECURSIN] | – | inactive | inactive | inactive | inactive | Non-toxic | inactive | Non-toxic | Non-toxic | inactive | – | – | –
7 | COc1c(O)cc2c(c1O)C(=O)C[C@@H](c1ccccc1)O2 [DIHYDROOROXYLIN A] | – | inactive | inactive | inactive | inactive | Non-toxic | inactive | Non-toxic | Non-toxic | inactive | – | – | –
8 | C=C(C)[C@@H]1CC[C@]2(C)CC[C@]3(C)[C@H](CC[C@@H]4[C@@]5(C)CC[C@H](O)C(C)(C)[C@@H]5CC[C@]43C)[C@@H]12 [LUPEOL] | – | inactive | inactive | inactive | inactive | Non-toxic | inactive | Non-toxic | Non-toxic | inactive | – | – | –
9 | COc1c(O)cc2oc(-c3ccccc3)cc(=O)c2c1O [OROXYLIN A] | > 50 | inactive | inactive | inactive | inactive | Non-toxic | inactive | Non-toxic | Non-toxic | inactive | – | Not Active | –
10 | CCCCCCCCCCCCCCCC(=O)O [PALMITIC ACID] | – | inactive | inactive | inactive | inactive | Non-toxic | inactive | Non-toxic | Non-toxic | inactive | – | – | –
11 | O=C1C[C@@H](c2ccccc2)Oc2cc(O)cc(O)c21 [PINOCEMBRIN] | – | inactive | inactive | inactive | inactive | Non-toxic | inactive | Non-toxic | Non-toxic | inactive | – | – | –
12 | C[C@@H]1CC[C@]2(C(=O)O)CC[C@]3(C)C(=CC[C@@H]4[C@@]5(C)CC[C@H](O)C(C)(C)[C@@H]5CC[C@]43C)[C@@H]2[C@]1(C)O [POMOLIC ACID] | – | inactive | inactive | inactive | inactive | Non-toxic | inactive | Non-toxic | Non-toxic | inactive | – | – | –
13 | CC(C)=CC(=O)O[C@H]1C(=O)c2cc3ccc(=O)oc3cc2OC1(C)C [SCUTEFLORIN A] | – | inactive | inactive | inactive | inactive | Non-toxic | inactive | Non-toxic | Non-toxic | inactive | – | – | –
14 | C/C=C(/C)C(=O)O[C@H]1C(=O)c2cc3ccc(=O)oc3cc2OC1(C)C [SCUTEFLORIN B] | – | inactive | inactive | inactive | inactive | Non-toxic | inactive | Non-toxic | Non-toxic | inactive | – | – | –
15 | CC1(C)CC[C@]2(C(=O)O)CC[C@]3(C)C(=CC[C@@H]4[C@@]5(C)CC[C@@H](O)[C@](C)(CO)[C@@H]5CC[C@]43C)[C@@H]2C1 [SCUTELLARIC ACID] | – | inactive | inactive | inactive | inactive | Non-toxic | inactive | Non-toxic | Non-toxic | inactive | – | – | –
16 | CC[C@H](CC[C@@H](C)[C@H]1CC[C@H]2[C@@H]3CC=C4C[C@@H](O[C@@H]5O[C@H](CO)[C@@H](O)[C@H](O)[C@H]5O)CC[C@]4(C)[C@H]3CC[C@]12C)C(C)C [SITOGLUSIDE] | – | inactive | inactive | inactive | inactive | Non-toxic | inactive | Non-toxic | Non-toxic | inactive | – | – | –
17 | C[C@H]1[C@H](C)CC[C@]2(C(=O)O)CC[C@]3(C)C(=CC[C@@H]4[C@@]5(C)CC[C@H](O)C(C)(C)[C@@H]5CC[C@]43C)[C@H]12 [URSOLIC ACID] | – | inactive | inactive | inactive | inactive | Non-toxic | inactive | Non-toxic | Non-toxic | inactive | – | – | –
18 | COc1c(O)cc(O)c2c(=O)cc(-c3ccccc3)oc12 [WOGONIN] | 39 | inactive | inactive | inactive | inactive | Non-toxic | inactive | Non-toxic | Non-toxic | inactive | – | – | Not Active
